From PubChem BioAssay
UHRF1 binding: UHRF1 methylated DNA binding inhibitors, primary screen, counter-screen for MBD2 inhibitor project, biochemical, TR-FRET, human UHRF1, single concentration. UHRF1 binding to methylated oligo. inhibition, % at 4.4 µM. 370,000 tested, 0.75% active. AID 687016, 2013; in the data active = inhibition above about 21%;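 note: UHRF1 SRA domain binding a hemimethylated CpG hairpin DNA probe; 0% = median of test compound wells and 100% = reference inhibitor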
TDP2 absorb: human TDP2 enzyme inhibitors, primary screen, biochemical, epi absorbance, recombinant enzyme | 370,000 tested, 0.34% active | inhibition, % at 12.8 µM | AID 720702, 2013 | T5PNP hydrolysis, p-nitrophenol absorbance 415 nm;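 active = inhibition above the mean of all tested compounds plus 3 SD, set per campaign, cut at about 25% in these data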;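 note: 0% = DMSO with enzyme and 100% = buffer with substrate but no TDP2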
Target sequence (O95551 whole entry, looked up): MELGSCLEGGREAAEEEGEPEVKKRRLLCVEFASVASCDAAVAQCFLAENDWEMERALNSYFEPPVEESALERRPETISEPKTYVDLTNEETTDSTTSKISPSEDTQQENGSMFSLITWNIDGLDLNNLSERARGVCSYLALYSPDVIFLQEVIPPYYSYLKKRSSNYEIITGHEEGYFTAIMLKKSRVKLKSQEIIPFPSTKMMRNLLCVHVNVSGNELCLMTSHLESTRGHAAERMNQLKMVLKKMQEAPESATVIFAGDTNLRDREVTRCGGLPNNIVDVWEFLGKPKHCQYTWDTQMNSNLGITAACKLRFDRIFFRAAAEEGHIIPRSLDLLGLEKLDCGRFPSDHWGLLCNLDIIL
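Material: recombinant human TDP2; quantity: TDP2 enzyme at 120 nM final; medium: Tris-HCl pH 7.5 with MgCl2; compound: single concentration, 12.8 µM nominal, with 1% DMSO; incubation: 2 h enzyme incubation at 37 °C; signal: epi absorbance; measure: percent inhibition; benchmarks: high control without enzyme, low control DMSO plus TDP2; repeats: singlicate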
LEDGF integ inh: blockers of LEDGF/p75-dependent integrase strand transfer – biochemical, TR-FRET, high throughput, primary screen; HIV-1 integrase (with human LEDGF/p75); TR-FRET IN-LEDGF/p75 DNA integration, Eu/Cy5; inhibition, % at 3.7 µM; 370,000 tested, 0.64% active; AID 743269, 2014;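 active = inhibition above the screen-wide mean plus 3 SD, cut at about 13% in these data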;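 note: signal is the Cy5 over europium emission ratio at 671 and 618 nm; 0% = plate median of compound wells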
MBD2 inh: inhibitors of MBD2 binding to methylated DNA, primary screen, biochemical, TR-FRET, DNA-binding domain, human; AID 686964, 2013; 370,000 tested, 0.31% active; MBD2 binding to methylated oligonucleotide; Methyl-CpG-binding domain protein 2 (Homo sapiens), Q9UBB5; inhibition, % at 4.4 µM; in the data active = inhibition above about 13%
core dimer inh: inhibitors of HCV core protein dimerization, primary screen, biochemical, TR-FRET, high-throughput. TR-FRET GST/Flag-core106 dimerization, 1536-well. AID 1899, 2009. 300,000 tested, 0.33% active. inhibition, % at 5 µM;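 active = inhibition above the mean of all tested compounds plus 3 SD, set per screening campaign, cut at about 45% in these data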
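Assay system: tagged HCV core106 pair (GST and Flag); medium: KF-containing HEPES buffer, pH 7.45, DTT, CHAPS, BSA; also added: Eu donor and XL665 acceptor anti-tag antibodies; dosing: 5 µM single dose; timing: compound-protein-antibody incubation 4 h at 22.5 °C; signal: TR-FRET 671 and 617 nm emission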
* marks the source's active call; other numbers are inactive results. The list is not random: actives were taken first. Their share in the collection is about 1.8%.

How did CC(C)c1ccc(S(=O)(=O)/N=C2\C=C(NS(=O)(=O)c3ccccc3)C(=O)c3ccccc32)cc1 do in these assays?
UHRF1 binding: -4; TDP2 absorb: 25*; LEDGF integ inh: 25*; MBD2 inh: -16; core dimer inh: 1

What do the screens show for `Nc1[nH]c(C(=O)c2ccccc2)c(-c2ccc3ccccc3c2)c1C(=O)NCc1ccc(F)cc1`?
UHRF1 binding: 0; TDP2 absorb: -2; LEDGF integ inh: 1; MBD2 inh: 1

What do the screens show for `CCOC(=O)c1ccc(NC(=O)CSc2nc(C)cc(=O)[nH]2)cc1`?
core dimer inh: 63*

What do the screens show for `COc1ccccc1-n1c(=O)c(C#N)c(-c2ccc([N+](=O)[O-])cc2)c2cc(C(=O)c3cc(F)ccc3O)cnc21`?
UHRF1 binding: 0; TDP2 absorb: -3; LEDGF integ inh: -4; MBD2 inh: 0; core dimer inh: 49*

Results for CCn1c(SCC(=O)N2CCCc3ccccc32)nnc1-c1cccs1 ?
UHRF1 binding: 21*; TDP2 absorb: 2; LEDGF integ inh: 3; MBD2 inh: 8; core dimer inh: 5

Results for Cc1oc2c(CN(C)C)c(O)ccc2c(=O)c1-c1cscn1 ?
UHRF1 binding: 4; TDP2 absorb: 38*; LEDGF integ inh: 0; MBD2 inh: -3; core dimer inh: 2

How did O=Cc1ccc(OCc2cn(CC(=O)c3ccc(O)cc3)nn2)cc1 do in these assays?
UHRF1 binding: 0; TDP2 absorb: -6; LEDGF integ inh: 2; MBD2 inh: -1

Results for C=CCN1[C@H](CC(C)C)COc2cc(N3CCSCC3)ccc2S1(=O)=O ?
UHRF1 binding: 1; TDP2 absorb: -4; LEDGF integ inh: -3; MBD2 inh: 3

What do the screens show for `COc1ccc(/C([O-])=C(/C(=S)Nc2ccc(C)c(C)c2)n2c[n+](C)c3ccccc32)cc1OC`?
UHRF1 binding: 26*; TDP2 absorb: -1; LEDGF integ inh: 2; MBD2 inh: 4; core dimer inh: 6

Results for CC1CCCN(C(=O)Cn2nnc(-c3ccc([N+](=O)[O-])cc3)n2)C1 (configuration not stated) ?
UHRF1 binding: 29*; TDP2 absorb: -5; LEDGF integ inh: -2; MBD2 inh: 1; core dimer inh: 2

What do the screens show for `COC(=O)c1ccc(C(=O)O)nc1`?
UHRF1 binding: 22*; TDP2 absorb: -8; LEDGF integ inh: 6; MBD2 inh: 0; core dimer inh: 1

What do the screens show for `Cc1ccccc1CNC(=O)CCn1nc(C)c2c(C)n(-c3ccccc3)nc2c1=O`?
UHRF1 binding: 22*; TDP2 absorb: 1; LEDGF integ inh: 1; MBD2 inh: 10; core dimer inh: 8

How did CC(C)[C@@H]1OC(=O)[C@@H]2CCCN2C(=O)[C@H](C)OC(=O)[C@H](C)[C@@H](C(C)C)NC(=O)[C@@H]2CCCN2C(=O)[C@H]([C@H](C)Cc2ccccc2)NC(=O)[C@@H]2CCCN2C(=O)[C@@H](C(C)C)N(C)C1=O do in these assays?
UHRF1 binding: 2; TDP2 absorb: -9; LEDGF integ inh: -1; MBD2 inh: 6

What do the screens show for `COc1ccc(Nc2nc(-c3cc4cccc(OC)c4oc3=O)cs2)cc1`?
UHRF1 binding: -5; TDP2 absorb: 7; LEDGF integ inh: 1; MBD2 inh: -4; core dimer inh: 15

How did CCC(C)NC(=O)CCNS(=O)(=O)c1ccc(Br)cc1 (configuration not stated) do in these assays?
UHRF1 binding: 32*; TDP2 absorb: -3; LEDGF integ inh: 0; MBD2 inh: 1; core dimer inh: -4

Results for COc1cc(-c2cc(=O)c3ccc(O)cc3o2)cc(OC)c1OC ?
UHRF1 binding: 4; TDP2 absorb: 3; LEDGF integ inh: 3; MBD2 inh: 6

Results for COc1ccc(N2C(=O)N3[C@H](c4ccc(Cl)cc4)[C@@H]4C(=O)N(C5CCCCC5)C(=O)[C@@H]4[C@]3(C)C2=O)cc1 ?
UHRF1 binding: 22*; TDP2 absorb: 10; LEDGF integ inh: 1; MBD2 inh: 7; core dimer inh: 7

Results for O=C(COC(=O)C1CCC1)NC(=O)c1ccccc1 ?
UHRF1 binding: 0; TDP2 absorb: 10; LEDGF integ inh: -2; MBD2 inh: 4; core dimer inh: 1

How did CSc1nc(NCc2ccco2)c2c3c(sc2n1)CN(C)CC3 do in these assays?
core dimer inh: 9

What do the screens show for `Cc1ccccc1-c1nc2c3ccccc3nc(=S)n2[nH]1`?
UHRF1 binding: -1; TDP2 absorb: -10; LEDGF integ inh: 4; MBD2 inh: 0; core dimer inh: 13

What do the screens show for `O=C(O)COc1cccc(/C=C2/SC(=S)N(Cc3ccccc3)C2=O)c1`?
UHRF1 binding: 8; TDP2 absorb: -24; LEDGF integ inh: 7; MBD2 inh: 5; core dimer inh: 56*

Results for CCOC(=O)/C=c1\s/c(=C\c2ccc(C(F)(F)F)cc2)c(=O)n1CC(=O)NCc1ccco1 ?
UHRF1 binding: -2; TDP2 absorb: 0; LEDGF integ inh: 2; MBD2 inh: -5; core dimer inh: 54*

How did COc1ccc2c(CN3CCCCC3)cc(=O)oc2c1 do in these assays?
UHRF1 binding: 21*; TDP2 absorb: -6; LEDGF integ inh: -1; MBD2 inh: 8

How did CCCn1c2ccc(C)cc2c2nnc(SCCN3CCOCC3)nc21 do in these assays?
UHRF1 binding: 3; TDP2 absorb: -18; LEDGF integ inh: 3; MBD2 inh: 3; core dimer inh: 0

How did CC(C)(C)Cc1c(-c2ccccc2)nc2ccc(Cl)cn12 do in these assays?
UHRF1 binding: 21*; TDP2 absorb: 3; LEDGF integ inh: -4; MBD2 inh: 9

What do the screens show for `OC1OC2COC(c3ccccc3)OC2C(O)C1O` (configuration not stated)?
UHRF1 binding: 2; TDP2 absorb: -3; LEDGF integ inh: 0; MBD2 inh: 3

How did O=P(c1ccccc1)(c1ccccc1)c1cc(S(=O)(=O)O)ccc1O do in these assays?
UHRF1 binding: 27*; TDP2 absorb: 6; LEDGF integ inh: 2; MBD2 inh: 6

How did COc1ccc2c(c1)CNC2CS(=O)(=O)NCCc1ccccc1 (configuration not stated) do in these assays?
UHRF1 binding: -11; TDP2 absorb: 10; LEDGF integ inh: -4; MBD2 inh: -1
